Measured values from ChEMBL document CHEMBL1145127 (J Med Chem, 2003).

How the values were obtained:
[1] = molecular target: cGMP-specific 3',5'-cyclic phosphodiesterase (Bos taurus, UniProt Q28156); assay: In vitro inhibitory activity against bovine phosphodiesterase 5
Rattus norvegicus [2] = organism: Rattus norvegicus; assay: Effective concentration against rat aortic smooth muscle cell; assay type: functional
Summary of the method: (§1)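 Rat aortic smooth muscle cells cultured in DMEM with 10% fetal calf serum at 37 °C, seeded at (2-5) × 10⁴ cells/well and used confluent after 3-5 days. Cells preincubated 30 min at 37 °C in PBS with inhibitor, then stimulated with atrial natriuretic factor (0.1 µM) 10 min. Intracellular cGMP extracted with 65% ethanol. Triplicate wells, DMSO ≤0.1%. EC50 taken as concentration giving half-maximal cGMP increase.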

[3] = molecular target: cGMP-specific 3',5'-cyclic phosphodiesterase (Bos taurus) (UniProt Q28156); assay: Inhibition of bovine PDE5 (Phosphodiesterase 5); conditions: concentration not given here
Phosphodiesterase 3B = Phosphodiesterase 3B (Bos taurus, UniProt E1BN64); assay: Inhibition of bovine aorta PDE3 (Phosphodiesterase 3)
Sequence of Phosphodiesterase 3B (E1BN64 whole entry): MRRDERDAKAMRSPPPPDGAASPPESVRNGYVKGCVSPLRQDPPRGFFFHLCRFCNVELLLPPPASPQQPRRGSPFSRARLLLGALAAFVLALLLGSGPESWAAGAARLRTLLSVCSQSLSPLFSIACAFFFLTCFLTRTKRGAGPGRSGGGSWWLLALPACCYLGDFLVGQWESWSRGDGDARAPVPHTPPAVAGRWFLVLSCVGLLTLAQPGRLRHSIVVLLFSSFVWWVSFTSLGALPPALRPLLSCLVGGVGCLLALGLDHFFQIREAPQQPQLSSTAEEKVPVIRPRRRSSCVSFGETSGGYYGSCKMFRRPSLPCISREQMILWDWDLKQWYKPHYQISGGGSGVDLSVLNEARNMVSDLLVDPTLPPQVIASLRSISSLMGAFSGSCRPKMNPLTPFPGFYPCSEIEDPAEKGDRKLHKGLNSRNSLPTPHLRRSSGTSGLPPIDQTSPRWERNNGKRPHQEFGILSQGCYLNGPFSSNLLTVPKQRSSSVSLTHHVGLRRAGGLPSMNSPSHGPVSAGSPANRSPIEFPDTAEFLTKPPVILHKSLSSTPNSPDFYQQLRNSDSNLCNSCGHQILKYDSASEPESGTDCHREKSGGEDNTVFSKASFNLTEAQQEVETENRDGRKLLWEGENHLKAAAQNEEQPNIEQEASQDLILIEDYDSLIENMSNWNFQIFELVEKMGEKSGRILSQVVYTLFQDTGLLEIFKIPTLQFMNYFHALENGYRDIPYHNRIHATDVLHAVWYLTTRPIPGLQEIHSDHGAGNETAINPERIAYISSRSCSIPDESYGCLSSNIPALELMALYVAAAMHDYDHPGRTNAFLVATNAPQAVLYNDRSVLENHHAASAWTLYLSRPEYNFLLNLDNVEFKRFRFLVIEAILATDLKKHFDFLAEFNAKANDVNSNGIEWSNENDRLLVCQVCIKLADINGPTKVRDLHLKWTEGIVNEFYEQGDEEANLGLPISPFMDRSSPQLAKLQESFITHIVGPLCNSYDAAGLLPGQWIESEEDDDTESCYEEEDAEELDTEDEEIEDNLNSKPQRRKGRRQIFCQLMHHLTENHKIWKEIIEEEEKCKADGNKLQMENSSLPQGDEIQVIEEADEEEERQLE

Rattus norvegicus [4] = organism: Rattus norvegicus; assay: Increased intracellular cGMP concentration in rat aortic smooth cells (RSMC) using atrial natriuretic factor; assay type: functional, cell-based; conditions: Aorta; summary of the method: as §1
Phosphodiesterase 1 = Phosphodiesterase 1 (Bos taurus, UniProt Q01061+P14100); assay: Inhibition of bovine aorta PDE1 (Phosphodiesterase 1); assay type: protein assay
[5] = molecular target: cGMP-dependent 3',5'-cyclic phosphodiesterase (Homo sapiens, UniProt O00408); assay: Inhibition of Human recombinant PDE2 (Phosphodiesterase 2)
Sequence of cGMP-dependent 3',5'-cyclic phosphodiesterase (O00408 whole entry): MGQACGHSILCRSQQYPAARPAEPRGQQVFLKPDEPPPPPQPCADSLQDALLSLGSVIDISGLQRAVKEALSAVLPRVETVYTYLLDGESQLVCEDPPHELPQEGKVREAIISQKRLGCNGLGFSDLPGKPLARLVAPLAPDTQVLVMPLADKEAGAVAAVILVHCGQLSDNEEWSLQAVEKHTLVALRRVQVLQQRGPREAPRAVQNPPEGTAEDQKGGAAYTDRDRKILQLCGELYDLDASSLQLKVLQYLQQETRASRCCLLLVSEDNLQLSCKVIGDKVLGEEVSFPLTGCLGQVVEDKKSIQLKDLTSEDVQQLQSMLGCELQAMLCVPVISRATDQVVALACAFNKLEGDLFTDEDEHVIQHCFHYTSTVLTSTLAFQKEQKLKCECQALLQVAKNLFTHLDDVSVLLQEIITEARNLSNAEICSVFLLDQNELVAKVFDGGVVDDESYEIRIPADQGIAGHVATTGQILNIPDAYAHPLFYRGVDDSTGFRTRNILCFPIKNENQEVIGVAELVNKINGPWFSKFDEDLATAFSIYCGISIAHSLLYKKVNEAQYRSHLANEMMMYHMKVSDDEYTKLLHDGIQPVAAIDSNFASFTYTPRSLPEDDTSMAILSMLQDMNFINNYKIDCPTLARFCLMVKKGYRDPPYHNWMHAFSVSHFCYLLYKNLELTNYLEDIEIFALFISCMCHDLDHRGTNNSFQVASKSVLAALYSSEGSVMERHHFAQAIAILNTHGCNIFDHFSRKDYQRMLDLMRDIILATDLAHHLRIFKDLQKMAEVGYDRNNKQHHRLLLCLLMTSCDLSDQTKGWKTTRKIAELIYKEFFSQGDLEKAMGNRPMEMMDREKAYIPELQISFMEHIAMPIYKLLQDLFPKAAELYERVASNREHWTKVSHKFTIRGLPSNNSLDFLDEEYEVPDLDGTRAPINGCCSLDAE

Phosphodiesterase 6 = assay: Inhibition of bovine retina PDE6 (Phosphodiesterase 6); assay type: protein assay, Bos taurus
[6] = Oral bioavailability in rat was determined; assay type: ADME, organism-based; conditions: in vivo
[7] = Half life in rat; assay type: ADME, organism-based; conditions: in vivo
[8] = The total clearance time in plasma in rat was determined; assay type: ADME, organism-based

Row | Compound | IC50 [1] [nM] | EC50 (Rattus norvegicus [2]; Rattus norvegicus) [nM] | further results
1 | O=C1[C@H]2Cc3c([nH]c4ccccc34)[C@@H](c3ccc4c(c3)OCO4)N2C(=O)CN1C1CCCCC1 | 5 | 300 | 
2 | CC(C)N1CC(=O)N2[C@H](c3ccc4c(c3)OCO4)c3[nH]c4ccccc4c3C[C@@H]2C1=O (stereo in doubt) | 6 |  | EC50 (Rattus norvegicus [2]): 500 nM
3 | CCCCN1CC(=O)N2C(c3ccc(C)cc3)c3[nH]c4ccccc4c3C[C@@H]2C1=O (some centres not stated) | 26 | 350 | 
4 | CN1C[C@H]2Cc3c([nH]c4ccccc34)[C@@H](c3ccc4c(c3)OCO4)N2C1=O | 60 | > 10000 | 
5 | CCCCN1CC(=O)N2C(c3ccc(OC)c(OC)c3)c3[nH]c4ccccc4c3C[C@@H]2C1=O (some centres not stated) |  |  | inhibition [3]: 62%
6 | COc1ccc(C2c3[nH]c4ccccc4c3C[C@@H]3C(=O)N(Cc4ccccc4)C(=O)N23)cc1 (some centres not stated) | 18 | > 10000 | 
7 | CCCc1nn(C)c2c(=O)[nH]c(-c3cc(S(=O)(=O)N4CCN(C)CC4)ccc3OCC)nc12 |  |  | IC50 (Phosphodiesterase 3B): 9200 nM
8 | CCCCN1CC(=O)N2C(c3ccc(C#N)cc3)c3[nH]c4ccccc4c3C[C@@H]2C1=O (some centres not stated) | 758 |  | 
9 | COc1ccc([C@H]2c3[nH]c4ccccc4c3C[C@@H]3C(=O)N(Cc4ccccc4)CN23)cc1 | 60 | > 10000 | 
10 | CCCCN1CC(=O)N2[C@H](c3ccc4c(c3)OCO4)c3[nH]c4ccccc4c3C[C@@H]2C1=O (stereo in doubt; 13) | 3 | 1000 | 
11 | CCCCN1CC(=O)N2C(c3ccc4c(c3)OCO4)c3[nH]c4ccccc4c3C[C@@H]2C1=O (single isomer, unassigned) | 138 | 3500 | 
12 | O=C1[C@H]2Cc3c([nH]c4ccccc34)C(c3ccc4c(c3)OCO4)N2C(=O)N1Cc1ccccc1 (some centres not stated) | 6 | 3000 | 
13 | CCCCN1C(=O)C2Cc3c([nH]c4ccccc34)C(c3ccc(OC)cc3)N2C1=O (configuration not stated) |  | 1000 | 
14 | Cc1ccc([C@@H]2c3[nH]c4ccccc4c3C[C@@H]3C(=O)N(CC4CC4)CC(=O)N23)cc1 | 23 | 600 | 
15 | CCN1CC(=O)N2[C@H](c3ccc(OC)cc3)c3[nH]c4ccccc4c3C[C@@H]2C1=O |  | 500 | 
16 | CN1CC(=O)N2[C@H](c3ccc4c(c3)OCO4)c3[nH]c4ccccc4c3C[C@@H]2C1=O (stereo in doubt) |  |  | EC50 (Rattus norvegicus [2]): 500 nM

Row | Compound | IC50 [1] [nM] | EC50 (Rattus norvegicus [2]; Rattus norvegicus) [nM] | further results
17 | CCCCN1CC(=O)N2[C@H](c3ccc(OC)cc3)c3[nH]c4ccccc4c3C[C@@H]2C1=O | 5 | 1500 | 
18 | COc1ccc(C2c3[nH]c4ccccc4c3C[C@@H]3C(=O)N(C)C(=O)N23)cc1 (some centres not stated) | 10 | 1000 | 
19 | COc1ccc([C@@H]2c3[nH]c4ccccc4c3C[C@@H]3C(=O)N(C4CCCC4)CC(=O)N23)cc1 | 17 | 200 | 
20 | O=C1[C@H]2Cc3c([nH]c4ccccc34)[C@@H](c3ccc4c(c3)OCO4)N2C(=O)CN1Cc1ccccc1 | 3 | 800 | 
21 | CCCCN1C(=O)[C@H]2Cc3c([nH]c4ccccc34)C(c3ccc(OC)cc3)N2C1=O (some centres not stated) |  |  | EC50 (Rattus norvegicus [4]): 700 nM
22 | CCCCN1CC(=O)N2C(c3ccc(OC)cc3)c3[nH]c4ccccc4c3C[C@@H]2C1=O (some centres not stated) | 70 | > 10000 | 
23 | CN1CC(=O)N2[C@H](c3ccc4c(c3)OCO4)c3[nH]c4ccccc4c3C[C@@H]2C1=O (stereo in doubt; 12a) |  |  | IC50 (Phosphodiesterase 1): > 10000 nM; IC50 [5]: > 10000 nM; IC50 (Phosphodiesterase 6): 5100 nM; EC50 (Rattus norvegicus [2]): 150 nM; bioavailability [6]: 63%; IC50 (Phosphodiesterase 3B): > 10000 nM; half-life [7]: 2.4 h; clearance [8]: 5.1 mL/min/kg
24 | CCCCN1CC(=O)N2C(c3ccccc3)c3[nH]c4ccccc4c3C[C@@H]2C1=O (some centres not stated) | 91 | > 10000 | 
25 | O=C1NCC(=O)N2[C@H](c3ccc4c(c3)OCO4)c3[nH]c4ccccc4c3C[C@H]12 (stereo in doubt) [NORTADALAFIL] | 12 |  | EC50 (Rattus norvegicus [2]): 600 nM
26 | O=C1NCC(=O)N2[C@H](c3ccc4c(c3)OCO4)c3[nH]c4ccccc4c3C[C@H]12 (stereo in doubt; 16) [NORTADALAFIL] | 11 | 300 | 
27 | COc1ccc([C@@H]2c3[nH]c4ccccc4c3C[C@@H]3C(=O)N(C)CC(=O)N23)cc1 | 41 | 200 | 
28 | CCCCN1CC(=O)N2C(c3ccc(Cl)cc3)c3[nH]c4ccccc4c3C[C@@H]2C1=O (some centres not stated) | 15 | > 10000 | 
29 | COc1ccc([C@@H]2c3[nH]c4ccccc4c3C[C@@H]3C(=O)N(CC4CC4)CC(=O)N23)cc1 | 6 | 500 | 
30 | CCCCN1C[C@H]2Cc3c([nH]c4ccccc34)[C@@H](c3ccc(OC)cc3)N2C1 | > 10000 |  | 
31 | CCCCN1CC(=O)N2[C@H](c3ccc4c(c3)OCO4)c3[nH]c4ccccc4c3C[C@@H]2C1=O (stereo in doubt) | 5 |  | EC50 (Rattus norvegicus [2]): 600 nM
32 | CC(C)N1CC(=O)N2[C@H](c3ccc4c(c3)OCO4)c3[nH]c4ccccc4c3C[C@@H]2C1=O (stereo in doubt; 14) | 8 |  | EC50 (Rattus norvegicus [2]): 150 nM
